What all share (assay type): functional
The subject of one assay is MCF7. The assay can be described thus: Cytotoxicity against human MCF7 cells assessed as cell viability after 24 hrs by WST-1 assay. The settings on record: MCF7, 24 h, read-out: LD50 (the source's name). Summed up:
(§1)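 Cells from ATCC grown in McCoy's 5A with 10% FBS, penicillin (100 units/mL) and streptomycin (100 μg/mL) at 37 °C, 5% CO2. Seeded at 1 × 10^4 cells per well with a range of compound concentrations for 24 h. Viability read by WST-1. LD50 values reported as mean ± SD (n = 5).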

The next assay deals with HCT-116. The assay can be described thus: Cytotoxicity against human HCT116 cells assessed as cell viability after 24 hrs by WST-1 assay. The settings on record: HCT-116, 24 h, read-out: LD50 (the source's name). Summed up: as §1
The subject of a further assay is MOLT-4. Description: Cytotoxicity against human MOLT4 cells assessed as cell viability after 24 hrs by WST-1 assay. The settings on record: MOLT-4, 24 h, read-out: LD50 (the source's name). The essentials: as §1
The test system of another assay is HeLa. Description: Cytotoxicity against human HeLa cells assessed as cell viability after 24 hrs by WST-1 assay. Particulars: read-out: LD50 (the source's name). Summed up: as §1
(In general: Tetrazolium dyes change colour on reduction, which living cells bring about.)

The next assay has as its system RAW264.7. The assay can be described thus: Cytotoxicity against mouse RAW264.7 cells assessed as cell viability after 24 hrs by WST-1 assay. Particulars: RAW264.7, 24 h, read-out: LD50 (the source's name). The essentials: as §1
Another assay concerns Jurkat. The assay can be described thus: Cytotoxicity against human Jurkat cells assessed as cell viability after 24 hrs by WST-1 assay. The settings on record: read-out: LD50 (the source's name). The essentials: as §1

In the case of `CCCCC/C=C/c1c(O)ccc(O)c1CO`, the CC50 was found to be 14.8 µM in the assay on MCF7; 5.8 µM in the assay with HCT-116; 3 µM in the assay on MOLT-4; 24.6 µM in the assay with HeLa; 5.6 µM in the assay with RAW264.7; 3.1 µM in the assay with Jurkat.

Consider `CCCCCCC(O)c1c(O)ccc(O)c1CO` (stereo not drawn), for which the CC50 with MCF7 is over 100 µM; with HCT-116, 69.7 µM; with MOLT-4 it was over 100 µM; in the assay with HeLa, over 100 µM; in the assay with RAW264.7, 55.4 µM; in the assay on Jurkat, over 100 µM.

With `CCCCCCCc1c(O)ccc(O)c1CO`, the CC50 was found to be 93 µM in the assay with MCF7; 61.8 µM in the assay with HCT-116; 5.9 µM in the assay on MOLT-4; 77.6 µM in the assay with HeLa; 20.1 µM in the assay with RAW264.7; 8.2 µM with Jurkat.

On to `CCCCCCC(O)c1cccc(O)c1CO` (stereo not drawn), for which the CC50 is over 100 µM in the assay with MCF7; 66 µM with HCT-116; 6.2 µM in the assay with MOLT-4; 64.2 µM with HeLa; 26.2 µM in the assay with RAW264.7; 8.3 µM in the assay on Jurkat.

`CCCCC/C=C/C1=C(CO)C(=O)C[C@H](O)[C@@H]1O`: the CC50 in the assay on MCF7, with HCT-116, with MOLT-4, in the assay with HeLa, in the assay with RAW264.7 and with Jurkat was over 100 µM throughout.

With `CCCCC/C=C/C1=C(CO)C(=O)[C@H]2O[C@H]2[C@@H]1O`, the CC50 stood at 75 µM in the assay on MCF7; 6.4 µM with HCT-116; 11.2 µM in the assay with MOLT-4; 77.8 µM with HeLa; 6.5 µM with RAW264.7; 20 µM with Jurkat.

For `CCCCC/C=C/C1=C(CO)[C@H](O)[C@H]2O[C@H]2[C@@H]1O`, the CC50 in the assay on MCF7, in the assay with HCT-116, with MOLT-4, in the assay with HeLa, in the assay with RAW264.7 and with Jurkat was over 100 µM throughout.

`Nc1ccn([C@@H]2O[C@H](CO)[C@@H](O)C2(F)F)c(=O)n1` [GEMCITABINE]: the CC50 is 0.004 µM with MCF7; 0.005 µM in the assay with HCT-116; 0.008 µM with MOLT-4; 0.023 µM in the assay with HeLa; 0.005 µM in the assay on RAW264.7; 0.012 µM in the assay on Jurkat.

For the origin of these results see ChEMBL document CHEMBL3286175, “Cytotoxic alkylated hydroquinone, phenol, and cyclohexenone derivatives from Aspergillus violaceofuscus Gasperini” (2014).
